Calls of active or inactive are those of the source. The calls are words filed in the database; no cut-off is given here.
Legend:
Yellow fever virus [1] = assay: Antiviral activity against luciferase reporting full length Yellow fever virus infected in BHK15 cells assessed as reduction in virus infectivity ncubated at 50 uM at 37 degC for 36 hrs by luciferase reporter gene assay; type: functional; settings: BHK15, 36 h
Yellow fever virus [2] = assay: microbe, parasite or virus in culture; type: functional, organism-based; settings: BHK15, 36 h
[3] = Therapeutic index, ratio of GI50 for uninfected BHK cells to EC50 for luciferase reporting full length Yellow fever virus; type: cell-based; settings: hamster, read-out: TI
In short: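 TI is GI50 in uninfected BHK cells (XTT, ~36 h) divided by EC50. EC50 was estimated by nonlinear regression against DMSO-treated infected cells.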

[4] = Toxicity against uninfected BHK cells assessed as growth inhibition incubated at 37 degC for 36 hrs by XTT assay; type: cell-based, Mesocricetus auratus; settings: hamster
In short: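 Confluent BHK-15 cells were exposed to serial dilutions of compound (DMSO stocks) for ~36 h at 37 °C, 5% CO2. Medium was then replaced, and XTT substrate was added for 2 h at 37 °C before reading OD450. Values were compared with 1% DMSO-treated cells to calculate GI50.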

[5] = target: T1, Luciferin 4-monooxygenase (Luciola lateralis) (UniProt Q01158); assay: Inhibition of firefly luciferase expressed in BHK15 cells transfected with luciferase-pcDNA3 incubated at 37 degC for 20 hrs by luciferase reporter gene assay; type: cell-based; settings: Aquatica lateralis
T1 sequence (whole entry): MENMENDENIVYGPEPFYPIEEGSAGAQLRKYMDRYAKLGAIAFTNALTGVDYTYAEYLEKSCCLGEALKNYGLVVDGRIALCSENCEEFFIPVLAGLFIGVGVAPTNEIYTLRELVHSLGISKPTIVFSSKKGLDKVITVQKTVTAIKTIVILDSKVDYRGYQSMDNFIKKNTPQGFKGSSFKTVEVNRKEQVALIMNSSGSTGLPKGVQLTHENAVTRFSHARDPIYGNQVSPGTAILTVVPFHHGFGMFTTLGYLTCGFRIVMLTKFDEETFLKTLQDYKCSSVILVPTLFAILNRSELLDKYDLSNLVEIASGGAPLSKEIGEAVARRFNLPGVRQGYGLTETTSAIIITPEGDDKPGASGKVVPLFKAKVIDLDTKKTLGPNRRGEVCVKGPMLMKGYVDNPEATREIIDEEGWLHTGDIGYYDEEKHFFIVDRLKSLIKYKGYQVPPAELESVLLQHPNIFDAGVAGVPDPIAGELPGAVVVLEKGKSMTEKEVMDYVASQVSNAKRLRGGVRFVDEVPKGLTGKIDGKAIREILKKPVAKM
In short: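 BHK-15 cells grown to confluency, transfected with firefly luciferase-pcDNA3 plasmid by Lipofectamine; complexes removed at 3 h and replaced with medium holding serial compound dilutions from DMSO stock; 37 °C, 5% CO2, 20 h. Cells lysed and luminescence read with firefly luciferase substrate; signal compared with 1% DMSO-treated cells. Controls: uninfected, infected, DMSO-treated.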

SMILES	inhibition at 50 µM (Yellow fever virus [1]) [%]	EC50 (Yellow fever virus [2]) [µM]	selectivity ratio [3]	GI50 at 36 h [4] [µM]	inhibition [5]
COC(=O)c1sc(-c2ccc(F)cc2)nc1C(Br)Br	< 50	–	–	–	–
COC(=O)c1sc(-c2ccc(Br)cc2)nc1C	< 50	–	–	–	–
COC(=O)c1sc(-c2ccc(F)cc2)nc1C	< 50	–	–	–	–
COC(=O)c1sc(-c2ccc3ccccc3c2)nc1C(Br)Br	26	–	–	–	–
COC(=O)c1sc(-c2ccccc2)nc1C(Br)Br	< 50	–	–	–	–
COC(=O)c1sc(-c2ccc(Br)cc2)nc1C(Br)Br	81.9	3.3	121	408	–
COC(=O)c1sc(-c2ccccc2F)nc1C	< 50	–	–	–	–
CCCCc1ccc(-c2nc(C)c(C(=O)SC)s2)cc1	94.1	45.6	1	46.5	–
COC(=O)c1sc(-c2cccc(Br)c2)nc1C(Br)Br	93	26	1	26.5	–
CCCc1ccc(-c2nc(C)c(C(=O)OC)s2)cc1	83.2	34.3	12	499	–
COC(=O)c1sc(-c2ccc(OC)cc2)nc1C	< 50	–	–	–	–
COC(=O)c1sc(-c2ccc(Cl)c(Cl)c2)nc1C	-8.2	–	–	–	–
COC(=O)c1sc(-c2ccccc2Br)nc1C(Br)Br	< 50	–	–	–	–
COC(=O)c1sc(-c2ccc(Cl)c(Cl)c2)nc1C(Br)Br	42.2	–	–	–	–
COC(=O)c1sc(Cc2ccc(Cl)cc2)nc1C	-6.5	–	–	–	–
COC(=O)c1sc(-c2ccc(C(C)(C)C)cc2)nc1C	< 50	–	–	–	–

SMILES	inhibition at 50 µM (Yellow fever virus [1]) [%]	EC50 (Yellow fever virus [2]) [µM]	selectivity ratio [3]	GI50 at 36 h [4] [µM]	inhibition [5]
COC(=O)c1sc(-c2ccccc2Br)nc1C	< 50	–	–	–	–
COC(=O)c1sc(-c2ccccc2)nc1C	< 50	–	–	–	–
COC(=O)c1sc(-c2ccc(OC)cc2)nc1C(Br)Br	< 50	–	–	–	–
COC(=O)c1sc(-c2ccccc2F)nc1C(Br)Br	< 50	–	–	–	–
COC(=O)c1sc(-c2ccc(C(F)(F)F)cc2)nc1C(Br)Br	91	10.6	26	262	–
CCCCCc1ccc(-c2nc(C)c(C(=O)OC)s2)cc1	98.6	38.9	1.1	41.5	–
CCCCc1ccc(-c2nc(C)c(C(=O)OC)s2)cc1	91.9	2.8	22	63.1	–
COC(=O)c1sc(-c2cccc(Br)c2)nc1C	< 50	–	–	–	–
CCCCc1ccc(-c2nc(C)c(C(C)=O)s2)cc1	99.8	10.1	6	59.4	–
Nc1ccccc1SCc1csc(-c2ccc(Cl)cc2)n1	–	–	2	61	–
COC(=O)c1sc(-c2ccccc2Cl)nc1C	< 50	–	–	–	–
CCCCc1ccc(-c2nc(C)c(C(=O)O)s2)cc1	83.2	203	–	366	–
COC(=O)c1sc(Cc2ccccc2)nc1C	-23.8	–	–	–	–
CCCCc1ccc(-c2nc(C)c(/C(C)=N/NC(=N)N)s2)cc1	99.2	2.4	147	353	inactive
COC(=O)c1sc(-c2ccccc2Cl)nc1C(Br)Br	< 50	–	–	–	–

Source: ChEMBL document CHEMBL1795202, “An investigation of phenylthiazole antiflaviviral agents” (Bioorg Med Chem, 2011)
